Measurements published in ChEMBL document CHEMBL4689842, “EUbOPEN Chemogenomics Library wave 1” (2021).

System: Fibroblast
Experiment: Multiplex assay against human fibroblast
Format: toxicity, cell-based
Summary of the method: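 Phenotypes for tubulin, mitochondrial mass and membrane permeability are expressed as per cents of healthy-nucleus cells. Cells were stained live at seeding with Hoechst33342, BioTracker Green Microtubule Cytoskeleton Dye, MitoTracker Red and Annexin V Alexa Fluor 680, then imaged after compound addition on a CQ1 microscope at 37°C and 5% CO2. Machine-learning gating in CellPathfinder separated Hoechst high-intensity objects from normal cells, divided normal cells by nuclear state (healthy, pyknosed, fragmented) and divided pyknosed cells into mitotic or apoptotic.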

[1] = 12 h, 1 µM, compound concentration 1 uM, replicate 1
[2] = 12 h, 1 µM, compound concentration 1 uM, replicate 2
[3] = 12 h, 10 µM, compound concentration 10 uM, replicate 1
[4] = 12 h, 10 µM, compound concentration 10 uM, replicate 2
[5] = 24 h, 1 µM, compound concentration 1 uM, replicate 1
[6] = 24 h, 1 µM, compound concentration 1 uM, replicate 2
[7] = 24 h, 10 µM, compound concentration 10 uM, replicate 1
[8] = 24 h, 10 µM, compound concentration 10 uM, replicate 2
[9] = 48 h, 1 µM, compound concentration 1 uM, replicate 1
[10] = 48 h, 1 µM, compound concentration 1 uM, replicate 2
[11] = 48 h, 10 µM, compound concentration 10 uM, replicate 1
[12] = 48 h, 10 µM, compound concentration 10 uM, replicate 2

`Cc1ccccc1C(c1ccccc1C)N1C2CCC1CC(O)(c1ccccc1)C2` (centres undefined) was tested, and the “Population Apoptotic (%)” value [1] was 68%, the “Population Fragmented Nuclei (%)” value [1] was 14% and the “Population Healthy Nuclei (%)” value [1] was 40%. For the same molecule, the “Population Mitotic Cells (%)” value [1] was 31%, the “Population Normal (%)” value [1] was 84% and the “Population Pyknosed Nuclei (%)” value [1] was 44%. The “Total Cell Count” value [1] was 127, the “Population Apoptotic (%)” value [2] was 50% and the “Population Fragmented Nuclei (%)” value [2] was 9%. For the same molecule, the “Population Healthy Nuclei (%)” value [2] was 81%, the “Population Hoechst High Intensity Objects (%)” value [2] was 9% and the “Population Mitotic Cells (%)” value [2] was 50%. The “Population Normal (%)” value [2] was 90%, the “Population Pyknosed Nuclei (%)” value [2] was 9% and the “Total Cell Count” value [2] was 80. The “Population Apoptotic (%)” value [3] was 63%, the “Population Fragmented Nuclei (%)” value [3] was 23% and the “Population Healthy Nuclei (%)” value [3] was 44%. The “Population Mitotic Cells (%)” value [3] was 36%, the “Population Normal (%)” value [3] was 85% and the “Population Pyknosed Nuclei (%)” value [3] was 32%. For the same molecule, the “Total Cell Count” value [3] was 161, the “Population Apoptotic (%)” value [4] was 40% and the “Population Healthy Nuclei (%)” value [4] was 81%. For the same molecule, the “Population Mitotic Cells (%)” value [4] was 60%, the “Population Normal (%)” value [4] was 86% and the “Total Cell Count” value [4] was 71. For the same molecule, the “Population Apoptotic (%)” value [5] was 62%, the “Population Healthy Nuclei (%)” value [5] was 55% and the “Population Hoechst High Intensity Objects (%)” value [5] was 20%. The “Population Mitotic Cells (%)” value [5] was 37%, the “Population Normal (%)” value [5] was 79% and the “Population Pyknosed Nuclei (%)” value [5] was 28%. The “Total Cell Count” value [5] was 107, the “Population Fragmented Nuclei (%)” value [6] was 9% and the “Population Healthy Nuclei (%)” value [6] was 77%. For the same molecule, the “Population Hoechst High Intensity Objects (%)” value [6] was 4%, the “Population Mitotic Cells (%)” value [6] was 80% and the “Population Normal (%)” value [6] was 95%. For the same molecule, the “Total Cell Count” value [6] was 89, the “Population Apoptotic (%)” value [7] was 47% and the “Population Fragmented Nuclei (%)” value [7] was 23%. The “Population Healthy Nuclei (%)” value [7] was 47%, the “Population Hoechst High Intensity Objects (%)” value [7] was 8% and the “Population Mitotic Cells (%)” value [7] was 52%. For the same molecule, the “Population Normal (%)” value [7] was 91%, the “Population Pyknosed Nuclei (%)” value [7] was 28% and the “Total Cell Count” value [7] was 159. The “Population Apoptotic (%)” value [8] was 50%, the “Population Fragmented Nuclei (%)” value [8] was 20% and the “Population Healthy Nuclei (%)” value [8] was 65%. The “Population Mitotic Cells (%)” value [8] was 50%, the “Population Normal (%)” value [8] was 93% and the “Total Cell Count” value [8] was 85. For the same molecule, the “Population Apoptotic (%)” value [9] was 61%, the “Population Fragmented Nuclei (%)” value [9] was 30% and the “Population Healthy Nuclei (%)” value [9] was 51%. The “Population Hoechst High Intensity Objects (%)” value [9] was 16%, the “Population Mitotic Cells (%)” value [9] was 38% and the “Population Normal (%)” value [9] was 83%. The “Total Cell Count” value [9] was 121, the “Population Apoptotic (%)” value [10] was 0% and the “Population Fragmented Nuclei (%)” value [10] was 60%. For the same molecule, the “Population Healthy Nuclei (%)” value [10] was 40%, the “Population Hoechst High Intensity Objects (%)” value [10] was 0% and the “Population Mitotic Cells (%)” value [10] was 0%. For the same molecule, the “Population Normal (%)” value [10] was 100%, the “Population Pyknosed Nuclei (%)” value [10] was 0% and the “Total Cell Count” value [10] was 5. The “Population Apoptotic (%)” value [11] was 40%, the “Population Fragmented Nuclei (%)” value [11] was 30% and the “Population Healthy Nuclei (%)” value [11] was 59%. For the same molecule, the “Population Mitotic Cells (%)” value [11] was 60%, the “Population Normal (%)” value [11] was 92% and the “Population Pyknosed Nuclei (%)” value [11] was 9%. For the same molecule, the “Total Cell Count” value [11] was 170, the “Population Apoptotic (%)” value [12] was 100% and the “Population Fragmented Nuclei (%)” value [12] was 35%. The “Population Healthy Nuclei (%)” value [12] was 62%, the “Population Hoechst High Intensity Objects (%)” value [12] was 4% and the “Population Mitotic Cells (%)” value [12] was 0%. For the same molecule, the “Population Normal (%)” value [12] was 95%, the “Population Pyknosed Nuclei (%)” value [12] was 1% and the “Total Cell Count” value [12] was 118.
